In ChEMBL document CHEMBL1123736, “Dihydropyridazinone cardiotonics: synthesis and inotropic activity of 5'-(1,4,5,6-tetrahydro-6-oxo-3-pyridazinyl)spiro[cycloalkane- 1,3'-[3H]indol]-2'(1'H)-ones” (J Med Chem, 1987):

Assays:
Canis familiaris [1] = assay: Decreased mean arterial blood pressure in anesthetized dogs after intravenous administration; format: functional, Canis lupus familiaris
Canis familiaris [2] = assay: Increased heart rate in anesthetized dogs after intravenous administration; format: functional, Canis lupus familiaris
[3] = molecular target: Phosphodiesterase; PDE3 & PDE4; assay: (§1) Inhibition of Sarcoplasmic Reticulum cAMP Phosphodiesterase from canine myocardium; format: tissue-based, Canis lupus familiaris
How it was run: (§2)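 PDE came from free sarcoplasmic reticulum vesicles (fraction E) of canine ventricles, stored at -80 °C. Two-step assay with 1 μM cAMP substrate, run 60 min at room temperature (22 ± 2 °C). Enzyme was added to hydrolyze less than 20% of the substrate.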

Canis familiaris [4] = assay: Myocardial contractility in anesthetized dogs on intravenous administration; format: functional; conditions: Canis lupus familiaris, Myocardium
How it was run: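 Open-chest, pentobarbital-anesthetized dogs. Right ventricular contractility was measured with a Walton-Brodie strain-gauge arch sutured to the ventricle, baseline 50 g tension. Increasing iv doses via the femoral vein at 5-min intervals; peak responses recorded; vehicle controls given. ED50 by linear regression, mean ± SEM (n > 2) or mean ± range (n = 2).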

[5] = molecular target: Phosphodiesterase; PDE3 & PDE4; assay: as §1; format: tissue-based, Canis lupus familiaris; remark: listed apart in the source
How it was run: as §2, with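 “substrate. Inhibitors were dissolved in DMSO, with 2.5% v/v carryover. IC50 and 95% confidence limits were obtained by regression of the logit transformation.” for “substrate.”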

Row | IC50 [3] | Ki [5] | SMILES | Decrease in MAP (Canis familiaris [1]) | Increase in HR (Canis familiaris [2]) | ED50 (Canis familiaris [4])
1 | 930 nM |  | O=C1CCC(c2ccc3c(c2)C2(CCCC2)C(=O)N3)=NN1 | 17% | 14% | 0.133 mg/kg
2 | 290 nM |  | O=C1CCC(c2ccc3c(c2)C2(CCC2)C(=O)N3)=NN1 | 17% | 13% | 0.0348 mg/kg
3 | 13 nM |  | CC1CC(=O)NN=C1c1ccc2c(c1)C1(CC1)C(=O)N2 (stereo not given) | 35% | 17% | 0.0015 mg/kg
4 |  |  | CC1CC(O)=NN=C1c1ccc(-n2ccnc2)cc1 (stereo not given) [CI-930] |  |  | 0.013 mg/kg
5 |  |  | O=C1CCC(c2ccc(-n3ccnc3)cc2)=NN1 [IMAZODAN] |  |  | 0.045 mg/kg
6 | 130 nM | 80 nM | CC1(C)C(=O)Nc2ccc(C3=NNC(=O)CC3)cc21 [INDOLIDAN] | 15.2% | 11.8% | 0.0068 mg/kg
7 |  |  | Cc1[nH]c(=O)c(C#N)cc1-c1ccncc1 [MILRINONE] |  |  | 0.037 mg/kg
